{"source": "ChEMBL document CHEMBL1629492", "about": "(Eur J Med Chem, 2010)", "key": {"[1]": {"target": "T1, Alpha-1D adrenergic receptor (Rattus norvegicus) (UniProt P23944)", "T1 sequence (whole entry)": "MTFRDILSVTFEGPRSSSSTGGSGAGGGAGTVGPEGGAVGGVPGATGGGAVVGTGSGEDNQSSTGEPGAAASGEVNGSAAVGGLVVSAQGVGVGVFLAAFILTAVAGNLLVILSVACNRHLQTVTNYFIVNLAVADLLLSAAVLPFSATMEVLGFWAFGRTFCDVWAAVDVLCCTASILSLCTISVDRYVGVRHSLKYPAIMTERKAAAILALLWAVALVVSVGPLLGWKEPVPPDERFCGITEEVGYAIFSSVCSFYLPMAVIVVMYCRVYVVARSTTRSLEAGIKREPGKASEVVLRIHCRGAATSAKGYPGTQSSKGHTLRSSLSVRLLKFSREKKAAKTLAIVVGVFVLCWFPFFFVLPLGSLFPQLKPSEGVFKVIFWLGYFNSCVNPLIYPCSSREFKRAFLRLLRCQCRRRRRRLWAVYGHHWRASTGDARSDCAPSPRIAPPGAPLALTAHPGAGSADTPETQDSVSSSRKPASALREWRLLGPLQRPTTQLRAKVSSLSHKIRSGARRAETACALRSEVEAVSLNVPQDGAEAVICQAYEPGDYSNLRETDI", "settings": "Wistar, Thoracic aorta"}, "[2]": {"target": "T2, Alpha-1B adrenergic receptor (Rattus norvegicus) (UniProt P15823)", "T2 sequence (whole entry)": "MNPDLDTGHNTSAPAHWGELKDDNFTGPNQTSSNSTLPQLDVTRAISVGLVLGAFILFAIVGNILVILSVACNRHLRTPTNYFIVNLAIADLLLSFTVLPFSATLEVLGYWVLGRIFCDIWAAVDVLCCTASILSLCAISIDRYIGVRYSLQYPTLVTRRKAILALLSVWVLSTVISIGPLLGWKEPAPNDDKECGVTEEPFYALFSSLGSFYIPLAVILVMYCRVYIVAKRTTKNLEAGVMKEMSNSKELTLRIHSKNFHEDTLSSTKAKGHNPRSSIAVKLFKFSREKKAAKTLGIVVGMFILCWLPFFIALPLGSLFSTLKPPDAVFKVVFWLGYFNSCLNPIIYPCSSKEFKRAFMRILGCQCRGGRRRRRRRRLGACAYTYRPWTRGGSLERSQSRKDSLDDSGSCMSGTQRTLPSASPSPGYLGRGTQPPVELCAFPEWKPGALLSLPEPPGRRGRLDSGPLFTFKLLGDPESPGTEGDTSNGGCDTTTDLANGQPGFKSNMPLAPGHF", "assay": "Antagonist activity at Alpha-1B adrenoceptor in Wistar rat spleen assessed as phenylephrine induced contractions after 30 mins", "format": "functional, tissue-based", "summary_of_the_method": "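Spleen strips from male Wistar rats (275–300 g) were set up in a 20 mL bath of physiological salt solution (pH 7.4, 37 °C, 95% O2/5% CO2) under 1 g tension and equilibrated 2 h. Two cumulative phenylephrine curves were run, each followed by 30 min washing, then 30 min incubation with vehicle or antagonist before a third curve. Values are Schild pA2, or pKB where slopes were nonparallel; 4–6 experiments.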"}, "[3]": {"target": "T3, Alpha-1B adrenergic receptor (Homo sapiens, UniProt P35368)", "T3 sequence (P35368 whole entry)": "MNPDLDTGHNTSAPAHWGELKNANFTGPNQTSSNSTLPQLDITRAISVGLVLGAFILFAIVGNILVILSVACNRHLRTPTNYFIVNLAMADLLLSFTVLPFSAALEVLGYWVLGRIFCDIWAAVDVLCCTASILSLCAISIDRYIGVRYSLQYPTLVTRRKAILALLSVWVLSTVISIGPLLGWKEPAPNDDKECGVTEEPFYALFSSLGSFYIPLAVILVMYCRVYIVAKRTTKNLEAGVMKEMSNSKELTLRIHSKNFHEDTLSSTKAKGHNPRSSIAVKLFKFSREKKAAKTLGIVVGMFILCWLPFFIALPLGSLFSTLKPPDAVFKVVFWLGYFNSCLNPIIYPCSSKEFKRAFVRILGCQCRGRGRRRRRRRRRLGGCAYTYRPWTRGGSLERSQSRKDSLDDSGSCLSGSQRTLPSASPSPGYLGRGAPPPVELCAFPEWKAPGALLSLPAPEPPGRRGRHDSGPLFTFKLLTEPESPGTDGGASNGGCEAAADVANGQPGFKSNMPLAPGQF", "assay": "Displacement of [3H]prazosin from human Alpha-1B adrenoceptor expressed in CHO cells", "format": "cell-based", "summary_of_the_method": "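Membranes ([…], as printed) from CHO cells stably expressing the cloned human α1b subtype were incubated with 0.1–0.4 nM [³H]prazosin and competitor (1 pM up to the top concentration) in 50 mM Tris-HCl, pH 7.4, for 30 min at 25 °C. Non-specific binding was defined with phentolamine, and incubations ended by filtration. Ki was derived from IC50 by Cheng–Prusoff. Reported as pKi from 2–3 triplicate experiments.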"}, "[4]": {"target": "T4, Alpha-1A adrenergic receptor (Rattus norvegicus) (UniProt P43140)", "T4 sequence (whole entry)": "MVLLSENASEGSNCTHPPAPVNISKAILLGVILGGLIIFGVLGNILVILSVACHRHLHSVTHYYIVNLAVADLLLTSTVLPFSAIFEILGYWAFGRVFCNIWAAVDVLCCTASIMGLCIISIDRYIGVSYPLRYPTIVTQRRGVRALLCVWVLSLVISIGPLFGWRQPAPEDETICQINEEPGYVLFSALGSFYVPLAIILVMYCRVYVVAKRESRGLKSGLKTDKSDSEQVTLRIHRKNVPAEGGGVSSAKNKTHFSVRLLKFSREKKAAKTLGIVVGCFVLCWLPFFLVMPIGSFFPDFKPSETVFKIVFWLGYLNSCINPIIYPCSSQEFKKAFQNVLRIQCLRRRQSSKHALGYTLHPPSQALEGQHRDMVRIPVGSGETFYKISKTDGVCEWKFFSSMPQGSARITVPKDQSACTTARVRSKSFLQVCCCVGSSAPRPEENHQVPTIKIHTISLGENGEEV", "assay": "Antagonist activity at alpha1A adrenoceptor in Wistar rat vas deferens assessed as noradrenaline induced contractions after 30 mins", "format": "functional, tissue-based", "summary_of_the_method": "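Prostatic portions (2 cm) of vas deferens from male Wistar rats (275–300 g) were held under 0.35 g tension in Tyrode solution at 37 °C with cocaine present. Tissues were equilibrated 45 min, primed twice with noradrenaline, then given a cumulative isotonic noradrenaline curve.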"}, "[5]": {"target": "T5, Alpha-1D adrenergic receptor (Homo sapiens, UniProt P25100)", "T5 sequence (P25100 whole entry)": "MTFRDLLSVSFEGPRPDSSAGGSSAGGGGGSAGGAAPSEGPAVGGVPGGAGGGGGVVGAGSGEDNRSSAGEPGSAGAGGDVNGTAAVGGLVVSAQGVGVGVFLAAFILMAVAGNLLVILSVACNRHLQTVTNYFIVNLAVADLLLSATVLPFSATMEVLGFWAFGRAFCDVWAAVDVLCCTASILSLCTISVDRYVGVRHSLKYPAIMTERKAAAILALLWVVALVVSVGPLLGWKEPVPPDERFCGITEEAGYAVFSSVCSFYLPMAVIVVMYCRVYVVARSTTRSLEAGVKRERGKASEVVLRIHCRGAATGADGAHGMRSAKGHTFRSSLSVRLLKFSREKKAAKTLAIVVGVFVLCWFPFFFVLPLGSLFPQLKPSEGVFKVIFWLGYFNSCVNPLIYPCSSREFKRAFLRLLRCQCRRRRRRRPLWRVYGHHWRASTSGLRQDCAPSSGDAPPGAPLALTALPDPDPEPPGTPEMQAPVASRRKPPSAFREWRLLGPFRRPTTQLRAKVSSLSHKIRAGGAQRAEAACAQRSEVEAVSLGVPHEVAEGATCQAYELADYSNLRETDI", "assay": "Displacement of [3H]prazosin from human Alpha-1D adrenoceptor expressed in CHO cells", "format": "cell-based", "summary_of_the_method": "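Membranes ([…], as printed) from CHO cells stably expressing the cloned human α1d subtype were incubated with 0.1–0.4 nM [³H]prazosin and competing drug (1 pM upward) in 50 mM Tris-HCl, pH 7.4, for 30 min at 25 °C. Phentolamine defined non-specific binding. IC50 was converted to Ki by Cheng–Prusoff. Reported as pKi from 2–3 triplicate experiments.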"}}, "data": [{"compound": "CCOc1ccccc1OCCN[C@H](C)Cc1ccc(OC)c(S(N)(=O)=O)c1", "note": "[TAMSULOSIN]", "values": [{"measurement": "pKb", "setting": "[1]", "result": 10}, {"measurement": "pKb", "setting": "[2]", "result": 9.3}, {"measurement": "Ki", "setting": "[3]", "result": 0.631, "unit": "nM"}, {"measurement": "pKb", "setting": "[4]", "result": 9.46}, {"measurement": "Ki", "setting": "[5]", "result": 0.1, "unit": "nM"}]}]}
